According to the RNAGym collection of RNA variant scans (doi:10.1002/anie.201605470):

B1: Osa-1-4 twister ribozyme (parent)
chain: CCGCCUAACACUGCCAAUGCCGGUCCCAAGCCCGGAUAAAAGUGGAGGGGGCGG

Variants of: B1
Assay: self-cleavage, relative activity (ratio to wild type); higher = more cleavage; co-transcriptional
Outline: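 The 48 positions downstream of the cleavage site in a 54-nucleotide Oryza sativa twister ribozyme template were synthesised at 97 % wild-type base and 1 % of each other base. The template was transcribed in vitro at 37 °C for 2 h, with self-cleavage allowed during transcription. Reads with or without upstream sequence after deep sequencing marked cleavage status, and relative activity is fraction cleaved normalised to wild type.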
C33U G48U gave a self-cleavage of 0.04.
For C33U G49A, the self-cleavage was 0.08.
C33U G49C showed a self-cleavage of 0.07.
In the case of C33U G49U, the self-cleavage is reported as 0.08.
C33U G50A gave a self-cleavage of 0.32.
For C33U G50C, the self-cleavage was 0.53.
C33U G50U gave a self-cleavage of 0.88.
C33U G51A gave a self-cleavage of 0.35.
C33U G51C gave a self-cleavage of 0.08.
Work on C33U G51U yielded a self-cleavage of 0.13.
In the case of C33U G53A, the self-cleavage is reported as 0.35.
C33U G53C gave a self-cleavage of 0.07.
Work on C33U G53U yielded a self-cleavage of 0.13.
C33U G54A showed a self-cleavage of 0.57.
Variant C33U G54C has a self-cleavage of 0.61.
C33U G54U gave a self-cleavage of 0.68.
For C33U U12A, the self-cleavage was 0.27.
C33U U12C gave a self-cleavage of 0.11.
In the case of C33U U12G, the self-cleavage is reported as 0.08.
Variant C33U U18A has a self-cleavage of 0.81.
Work on C33U U18C yielded a self-cleavage of 0.63.
In the case of C33U U18G, the self-cleavage is reported as 0.48.
C33U U24A showed a self-cleavage of 0.14.
C33U U24C showed a self-cleavage of 0.06.
In the case of C33U U24G, the self-cleavage is reported as 0.03.
Work on C33U U37A yielded a self-cleavage of 0.87.
For C33U U37C, the self-cleavage was 0.88.
C33U U37G gave a self-cleavage of 0.9.
For C33U U43A, the self-cleavage was 0.19.
With C33U U43C the self-cleavage was 0.09.
C33U U43G gave a self-cleavage of 0.09.
G34A showed a self-cleavage of 0.86.
G34A G35A showed a self-cleavage of 0.77.
In the case of G34A G35C, the self-cleavage is reported as 0.29.
Variant G34A G35U has a self-cleavage of 0.8.
With G34A G42A the self-cleavage was 0.11.
For G34A G42C, the self-cleavage was 0.08.
Work on G34A G42U yielded a self-cleavage of 0.05.
With G34A G44A the self-cleavage was 0.69.
Work on G34A G44C yielded a self-cleavage of 0.58.
In the case of G34A G44U, the self-cleavage is reported as 0.58.
G34A G45A showed a self-cleavage of 0.15.
Work on G34A G45C yielded a self-cleavage of 0.06.
For G34A G45U, the self-cleavage was 0.09.
For G34A G47A, the self-cleavage was 0.13.
Work on G34A G47C yielded a self-cleavage of 0.08.
For G34A G47U, the self-cleavage was 0.1.
G34A G48A gave a self-cleavage of 0.08.
G34A G48C showed a self-cleavage of 0.08.
Variant G34A G48U has a self-cleavage of 0.06.
G34A G49A showed a self-cleavage of 0.13.
For G34A G49C, the self-cleavage was 0.07.
For G34A G49U, the self-cleavage was 0.1.
In the case of G34A G50A, the self-cleavage is reported as 0.29.
G34A G50C gave a self-cleavage of 0.6.
G34A G50U showed a self-cleavage of 0.83.
G34A G51A showed a self-cleavage of 0.15.
Work on G34A G51C yielded a self-cleavage of 0.06.
With G34A G51U the self-cleavage was 0.1.
G34A G53A gave a self-cleavage of 0.49.
For G34A G53C, the self-cleavage was 0.05.
G34A G53U showed a self-cleavage of 0.13.
Variant G34A G54A has a self-cleavage of 0.64.
G34A G54C gave a self-cleavage of 0.7.
For G34A G54U, the self-cleavage was 0.7.
G34A U12A gave a self-cleavage of 0.23.
Variant G34A U12C has a self-cleavage of 0.19.
With G34A U12G the self-cleavage was 0.07.
For G34A U18A, the self-cleavage was 0.73.
With G34A U18C the self-cleavage was 0.43.
G34A U18G showed a self-cleavage of 0.71.
Work on G34A U24A yielded a self-cleavage of 0.18.
Work on G34A U24C yielded a self-cleavage of 0.06.
Variant G34A U24G has a self-cleavage of 0.03.
For G34A U37A, the self-cleavage was 0.88.
G34A U37C gave a self-cleavage of 0.89.
Work on G34A U37G yielded a self-cleavage of 0.88.
G34A U43A gave a self-cleavage of 0.22.
Work on G34A U43C yielded a self-cleavage of 0.19.
G34A U43G showed a self-cleavage of 0.1.
G34C showed a self-cleavage of 0.71.
With G34C G35A the self-cleavage was 0.39.
Variant G34C G35C has a self-cleavage of 0.11.
Work on G34C G35U yielded a self-cleavage of 0.28.
Variant G34C G42A has a self-cleavage of 0.09.
Work on G34C G42C yielded a self-cleavage of 0.09.
Work on G34C G42U yielded a self-cleavage of 0.04.
Work on G34C G44A yielded a self-cleavage of 0.2.
G34C G44C gave a self-cleavage of 0.14.
G34C G44U gave a self-cleavage of 0.16.
Variant G34C G45A has a self-cleavage of 0.05.
G34C G45C showed a self-cleavage of 0.06.
For G34C G45U, the self-cleavage was 0.06.
G34C G47A showed a self-cleavage of 0.07.
Work on G34C G47C yielded a self-cleavage of 0.05.
Work on G34C G47U yielded a self-cleavage of 0.06.
With G34C G48A the self-cleavage was 0.06.
Work on G34C G48C yielded a self-cleavage of 0.05.
In the case of G34C G48U, the self-cleavage is reported as 0.05.
For G34C G49A, the self-cleavage was 0.06.
G34C G49C showed a self-cleavage of 0.06.
Work on G34C G49U yielded a self-cleavage of 0.07.
G34C G50A gave a self-cleavage of 0.23.
With G34C G50C the self-cleavage was 0.19.
With G34C G50U the self-cleavage was 0.41.
For G34C G51A, the self-cleavage was 0.1.
Variant G34C G51C has a self-cleavage of 0.06.
For G34C G51U, the self-cleavage was 0.06.
G34C G53A gave a self-cleavage of 0.09.
G34C G53C showed a self-cleavage of 0.09.
G34C G53U gave a self-cleavage of 0.07.
With G34C G54A the self-cleavage was 0.15.
G34C G54C gave a self-cleavage of 0.16.
With G34C G54U the self-cleavage was 0.25.
For G34C U12A, the self-cleavage was 0.1.
In the case of G34C U12C, the self-cleavage is reported as 0.1.
With G34C U12G the self-cleavage was 0.08.
Work on G34C U18A yielded a self-cleavage of 0.43.
Work on G34C U18C yielded a self-cleavage of 0.36.
For G34C U18G, the self-cleavage was 0.15.
Variant G34C U24A has a self-cleavage of 0.07.
Variant G34C U24C has a self-cleavage of 0.06.
G34C U24G gave a self-cleavage of 0.02.
For G34C U37A, the self-cleavage was 0.6.
G34C U37C gave a self-cleavage of 0.65.
With G34C U37G the self-cleavage was 0.66.
G34C U43A gave a self-cleavage of 0.09.
In the case of G34C U43C, the self-cleavage is reported as 0.1.
With G34C U43G the self-cleavage was 0.07.
With G34U the self-cleavage was 0.82.
In the case of G34U G35A, the self-cleavage is reported as 0.6.
Variant G34U G35C has a self-cleavage of 0.31.
Work on G34U G35U yielded a self-cleavage of 0.52.
Work on G34U G42A yielded a self-cleavage of 0.13.
G34U G42C gave a self-cleavage of 0.08.
In the case of G34U G42U, the self-cleavage is reported as 0.07.
G34U G44A gave a self-cleavage of 0.55.
Work on G34U G44C yielded a self-cleavage of 0.41.
With G34U G44U the self-cleavage was 0.5.
In the case of G34U G45A, the self-cleavage is reported as 0.09.
G34U G45C showed a self-cleavage of 0.05.
G34U G45U showed a self-cleavage of 0.08.
Work on G34U G47A yielded a self-cleavage of 0.09.
G34U G47C showed a self-cleavage of 0.05.
G34U G47U showed a self-cleavage of 0.1.
With G34U G48A the self-cleavage was 0.07.
Work on G34U G48C yielded a self-cleavage of 0.07.
Work on G34U G48U yielded a self-cleavage of 0.05.
Variant G34U G49A has a self-cleavage of 0.11.
For G34U G49C, the self-cleavage was 0.06.
For G34U G49U, the self-cleavage was 0.11.
Variant G34U G50A has a self-cleavage of 0.26.
For G34U G50C, the self-cleavage was 0.39.
G34U G50U gave a self-cleavage of 0.73.
G34U G51A showed a self-cleavage of 0.1.
Work on G34U G51C yielded a self-cleavage of 0.05.
In the case of G34U G51U, the self-cleavage is reported as 0.06.
For G34U G53A, the self-cleavage was 0.27.
With G34U G53C the self-cleavage was 0.05.
Work on G34U G53U yielded a self-cleavage of 0.11.
G34U G54A gave a self-cleavage of 0.39.
In the case of G34U G54C, the self-cleavage is reported as 0.57.
G34U G54U gave a self-cleavage of 0.49.
For G34U U12A, the self-cleavage was 0.14.
G34U U12C showed a self-cleavage of 0.14.
In the case of G34U U12G, the self-cleavage is reported as 0.05.
With G34U U18A the self-cleavage was 0.64.
